Measured values as given in ChEMBL document CHEMBL2331542, “Synthesis and in vitro antibacterial activity of quinolone/naphthyridone derivatives containing 3-alkoxyimino-4-(methyl)aminopiperidine scaffolds” (2013).
≈ marks a conversion by molar mass, not a printed value.

Columns and labels:
Type in all cases: functional
[1] = tested on: Escherichia coli; assay: Antibacterial activity against extended-spectrum beta-lactamase-producing Escherichia coli isolate 12-4
How it was run: (§1)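 MIC determined in vitro by a standard technique and defined as the lowest compound concentration giving complete inhibition of bacterial growth. The Gram-positive and Gram-negative panels were tested alongside gemifloxacin, levofloxacin and ciprofloxacin reference drugs.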

[2] = tested on: Escherichia coli; assay: Antibacterial activity against extended-spectrum beta-lactamase-producing Escherichia coli isolate 12-2; how it was run: as §1
[3] = tested on: Escherichia coli; assay: Antibacterial activity against extended-spectrum beta-lactamase-producing Escherichia coli isolate 12-1; how it was run: as §1
[4] = tested on: Escherichia coli; assay: Antibacterial activity against Escherichia coli isolate 12-5; how it was run: as §1
[5] = tested on: Escherichia coli; assay: Antibacterial activity against Escherichia coli isolate 12-4; how it was run: as §1
[6] = tested on: Escherichia coli; assay: Antibacterial activity against Escherichia coli isolate 12-1; how it was run: as §1
[7] = tested on: Escherichia coli; assay: Antibacterial activity against Escherichia coli ATCC 25922; how it was run: as §1
[8] = tested on: Streptococcus pneumoniae; assay: Antibacterial activity against Streptococcus pneumoniae isolate 12-5; how it was run: as §1
[9] = tested on: Streptococcus pneumoniae; assay: Antibacterial activity against Streptococcus pneumoniae isolate 12-2; how it was run: as §1
[10] = tested on: Staphylococcus epidermidis; assay: Antibacterial activity against methicillin-resistant Staphylococcus epidermidis isolate 12-35
How it was run: (§2)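 MIC determined in vitro by standard techniques, defined as the lowest compound concentration giving complete inhibition of bacterial growth. Gemifloxacin, levofloxacin and ciprofloxacin were tested alongside as reference drugs.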

[11] = tested on: Staphylococcus epidermidis; assay: Antibacterial activity against methicillin-resistant Staphylococcus epidermidis isolate 12-33; how it was run: as §2
[12] = tested on: Staphylococcus epidermidis; assay: Antibacterial activity against methicillin-resistant Staphylococcus epidermidis isolate 12-5; how it was run: as §2
[13] = tested on: Staphylococcus epidermidis; assay: Antibacterial activity against methicillin-sensitive Staphylococcus epidermidis isolate 12-3; how it was run: as §1
[14] = tested on: Staphylococcus epidermidis; assay: Antibacterial activity against methicillin-sensitive Staphylococcus epidermidis isolate 12-2; how it was run: as §1
[15] = tested on: Staphylococcus epidermidis; assay: Antibacterial activity against methicillin-sensitive Staphylococcus epidermidis isolate 12-1; how it was run: as §1
[16] = tested on: Staphylococcus aureus; assay: Antibacterial activity against methicillin-resistant Staphylococcus aureus isolate 12-15; how it was run: as §2
[17] = tested on: Staphylococcus aureus; assay: Antibacterial activity against methicillin-resistant Staphylococcus aureus isolate 12-13; how it was run: as §2
[18] = tested on: Staphylococcus aureus; assay: Antibacterial activity against methicillin-resistant Staphylococcus aureus isolate 12-3; how it was run: as §2
[19] = tested on: Staphylococcus aureus; assay: Antibacterial activity against methicillin-sensitive Staphylococcus aureus isolate 12-10; how it was run: as §1
[20] = tested on: Staphylococcus aureus; assay: Antibacterial activity against methicillin-sensitive Staphylococcus aureus isolate 12-7; how it was run: as §1
[21] = tested on: Staphylococcus aureus; assay: Antibacterial activity against methicillin-sensitive Staphylococcus aureus isolate 12-6; how it was run: as §1
[22] = tested on: Staphylococcus aureus; assay: Antibacterial activity against Staphylococcus aureus […]; how it was run: as §1
[23] = tested on: Pseudomonas aeruginosa; assay: Antibacterial activity against Pseudomonas aeruginosa isolate 12-2; how it was run: as §1
[24] = tested on: Pseudomonas aeruginosa; assay: Antibacterial activity against Pseudomonas aeruginosa isolate 12-1; how it was run: as §1
[25] = tested on: Pseudomonas aeruginosa; assay: Antibacterial activity against Pseudomonas aeruginosa ATCC 27853; how it was run: as §1
[26] = tested on: Klebsiella pneumoniae; assay: Antibacterial activity against extended-spectrum beta-lactamase-producing Klebsiella pneumoniae isolate 12-4; how it was run: as §1
[27] = tested on: Klebsiella pneumoniae; assay: Antibacterial activity against extended-spectrum beta-lactamase-producing Klebsiella pneumoniae isolate 12-2; how it was run: as §1
[28] = tested on: Klebsiella pneumoniae; assay: Antibacterial activity against extended-spectrum beta-lactamase-producing Klebsiella pneumoniae isolate 12-1; how it was run: as §1
[29] = tested on: Klebsiella pneumoniae; assay: Antibacterial activity against Klebsiella pneumoniae isolate 12-4; how it was run: as §1
[30] = tested on: Klebsiella pneumoniae; assay: Antibacterial activity against Klebsiella pneumoniae isolate 12-2; how it was run: as §1
[31] = tested on: Klebsiella pneumoniae; assay: Antibacterial activity against Klebsiella pneumoniae isolate 12-1; how it was run: as §1

Row | Compound | MIC [1] [µg/mL] | MIC [2] [µg/mL] | MIC [3] [µg/mL] | MIC [4] [µg/mL] | MIC [5] [µg/mL] | MIC [6] [µg/mL] | MIC [7] [µg/mL] | MIC [8] [µg/mL] | MIC [9] [µg/mL] | MIC [10] [µg/mL] | MIC [11] [µg/mL] | MIC [12] [µg/mL] | MIC [13] [µg/mL] | MIC [14] [µg/mL] | MIC [15] [µg/mL] | MIC [16] [µg/mL] | MIC [17] [µg/mL] | MIC [18] [µg/mL] | MIC [19] [µg/mL] | MIC [20] [µg/mL] | also measured
1 | CO/N=C1\CN(c2c(F)cc3c(=O)c(C(=O)O)cn(C4CC4)c3c2OC)CCC1N (centres undefined) | 16 (≈ 38.2 µM) | 64 (≈ 153 µM) | 64 (≈ 153 µM) | 64 (≈ 153 µM) | 128 (≈ 306 µM) | 2 (≈ 4.78 µM) | 4 (≈ 9.56 µM) | 2 (≈ 4.78 µM) | 0.25 (≈ 0.597 µM) | 0.25 (≈ 0.597 µM) | 2 (≈ 4.78 µM) | 0.25 (≈ 0.597 µM) | 0.25 (≈ 0.597 µM) | 0.5 (≈ 1.19 µM) | 0.25 (≈ 0.597 µM) | 0.25 (≈ 0.597 µM) | 0.25 (≈ 0.597 µM) | 0.25 (≈ 0.597 µM) | 0.125 (≈ 0.299 µM) | 8 (≈ 19.1 µM) | MIC [21]: 0.25 µg/mL (≈ 0.597 µM); MIC [22]: 0.06 µg/mL (≈ 0.143 µM); MIC [23]: 16 µg/mL (≈ 38.2 µM); MIC [24]: 16 µg/mL (≈ 38.2 µM); MIC [25]: 4 µg/mL (≈ 9.56 µM); MIC [26]: 64 µg/mL (≈ 153 µM); MIC [27]: 16 µg/mL (≈ 38.2 µM); MIC [28]: 8 µg/mL (≈ 19.1 µM); MIC [29]: 0.5 µg/mL (≈ 1.19 µM); MIC [30]: 2 µg/mL (≈ 4.78 µM); MIC [31]: 2 µg/mL (≈ 4.78 µM)
2 | CO/N=C1\CN(c2c(F)cc3c(=O)c(C(=O)O)cn4c3c2OC[C@@H]4C)CCC1N (some centres undefined) | 16 (≈ 39.6 µM) | > 128 | 128 (≈ 317 µM) | 128 (≈ 317 µM) | > 128 | 4 (≈ 9.89 µM) | 8 (≈ 19.8 µM) | 0.5 (≈ 1.24 µM) | 0.5 (≈ 1.24 µM) | 0.5 (≈ 1.24 µM) | 0.5 (≈ 1.24 µM) | 0.5 (≈ 1.24 µM) | 0.5 (≈ 1.24 µM) | 1 (≈ 2.47 µM) | 0.5 (≈ 1.24 µM) | 1 (≈ 2.47 µM) | 1 (≈ 2.47 µM) | 1 (≈ 2.47 µM) | 0.25 (≈ 0.618 µM) | 64 (≈ 158 µM) | MIC [21]: 0.5 µg/mL (≈ 1.24 µM); MIC [22]: 0.5 µg/mL (≈ 1.24 µM); MIC [23]: 16 µg/mL (≈ 39.6 µM); MIC [24]: 16 µg/mL (≈ 39.6 µM); MIC [25]: 32 µg/mL (≈ 79.1 µM); MIC [26]: 128 µg/mL (≈ 317 µM); MIC [27]: 16 µg/mL (≈ 39.6 µM); MIC [28]: 0.5 µg/mL (≈ 1.24 µM); MIC [29]: 1 µg/mL (≈ 2.47 µM); MIC [30]: 1 µg/mL (≈ 2.47 µM); MIC [31]: 8 µg/mL (≈ 19.8 µM)
3 | CNC1CCN(c2c(F)cc3c(=O)c(C(=O)O)cn(C4CC4)c3c2OC)C/C1=N\OC (centres undefined) | 32 (≈ 74 µM) | > 128 | > 128 | 128 (≈ 296 µM) | > 128 | 4 (≈ 9.25 µM) | 0.125 (≈ 0.289 µM) | 0.125 (≈ 0.289 µM) | 0.125 (≈ 0.289 µM) | 0.06 (≈ 0.139 µM) | 0.125 (≈ 0.289 µM) | 0.06 (≈ 0.139 µM) | 0.25 (≈ 0.578 µM) | 0.5 (≈ 1.16 µM) | 0.25 (≈ 0.578 µM) | 0.25 (≈ 0.578 µM) | 0.25 (≈ 0.578 µM) | 0.25 (≈ 0.578 µM) | 0.06 (≈ 0.139 µM) | 0.125 (≈ 0.289 µM) | MIC [21]: 0.06 µg/mL (≈ 0.139 µM); MIC [22]: 0.25 µg/mL (≈ 0.578 µM); MIC [23]: 16 µg/mL (≈ 37 µM); MIC [24]: 16 µg/mL (≈ 37 µM); MIC [25]: 8 µg/mL (≈ 18.5 µM); MIC [26]: 0.5 µg/mL (≈ 1.16 µM); MIC [27]: 16 µg/mL (≈ 37 µM); MIC [28]: 16 µg/mL (≈ 37 µM); MIC [29]: 0.5 µg/mL (≈ 1.16 µM); MIC [30]: 2 µg/mL (≈ 4.62 µM); MIC [31]: 1 µg/mL (≈ 2.31 µM)
4 | CNC1CCN(c2nc3c(cc2F)c(=O)c(C(=O)O)cn3C2CC2)C/C1=N\OC (centres undefined) | 16 (≈ 39.7 µM) | > 128 | > 128 | > 128 | > 128 | 4 (≈ 9.92 µM) | 0.125 (≈ 0.31 µM) | 0.5 (≈ 1.24 µM) | 0.5 (≈ 1.24 µM) | 0.25 (≈ 0.62 µM) | 0.06 (≈ 0.149 µM) | 0.25 (≈ 0.62 µM) | 0.5 (≈ 1.24 µM) | 2 (≈ 4.96 µM) | 0.5 (≈ 1.24 µM) | 1 (≈ 2.48 µM) | 1 (≈ 2.48 µM) | 1 (≈ 2.48 µM) | 0.25 (≈ 0.62 µM) | 0.5 (≈ 1.24 µM) | MIC [21]: 0.25 µg/mL (≈ 0.62 µM); MIC [22]: 0.5 µg/mL (≈ 1.24 µM); MIC [23]: 16 µg/mL (≈ 39.7 µM); MIC [24]: 16 µg/mL (≈ 39.7 µM); MIC [25]: 2 µg/mL (≈ 4.96 µM); MIC [26]: 0.125 µg/mL (≈ 0.31 µM); MIC [27]: 16 µg/mL (≈ 39.7 µM); MIC [28]: 16 µg/mL (≈ 39.7 µM); MIC [29]: 0.125 µg/mL (≈ 0.31 µM); MIC [30]: 0.5 µg/mL (≈ 1.24 µM); MIC [31]: 0.5 µg/mL (≈ 1.24 µM)
